Results published in ChEMBL document CHEMBL2407032, “Structural modification of pantothenamides counteracts degradation by pantetheinase and improves antiplasmodial activity” (ACS Med Chem Lett, 2013).

How the values were obtained:
[1] = system: Plasmodium falciparum; assay: Antiplasmodial activity against intraerythrocytic Plasmodium falciparum 3D7 infected in human erythrocytes in fresh RPMI-1640 culture medium assessed as parasite growth inhibition after 96 hrs by microscopic analysis; type: functional, organism-based; conditions: 3D7, 96 h
In short: (§1)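 3D7 parasites in erythrocytes, started mostly at ring stage, grown 96 h in freshly prepared Albumax-complete RPMI (pantetheinase active) with 1 μM pantothenic acid. IC50 from concentration-response. Mean ± SEM (or range/2) of at least two independent experiments, each in triplicate.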

[2] = system: Plasmodium falciparum; assay: Antiplasmodial activity against intraerythrocytic Plasmodium falciparum 3D7 infected in human erythrocytes in heat treated RPMI-1640 culture medium assessed as parasite growth inhibition after 96 hrs by microscopic analysis; type: functional, organism-based; conditions: 3D7, 96 h
In short: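 3D7 ring-stage-initiated cultures in erythrocytes, grown 96 h in aged Albumax-complete RPMI. The medium was heat-treated for a prolonged time to reduce pantetheinase activity and held 1 μM pantothenic acid. IC50 from concentration-response. Mean ± SEM (or range/2) of at least two independent experiments, each in triplicate.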

[3] = system: pantetheinase; assay: Drug metabolism of the compound assessed as compound hydrolysis at 200 uM after 10 mins by fluorescence assay in presence of recombinant human pantetheinase; type: physicochemical; conditions: read-out: Drug metabolism
[4] = system: Plasmodium falciparum; assay: Antiplasmodial activity against intraerythrocytic Plasmodium falciparum 3D7 infected in human erythrocytes in fresh RPMI-1640 culture medium assessed as parasite growth inhibition after 96 hrs by microscopic analysis in presence of pantetheinase; type: functional, organism-based; conditions: 3D7, 96 h; in short: as §1
[5] = Selectivity index, ratio of IC50 for human Jurkat cells to IC50 for intraerythrocytic Plasmodium falciparum 3D7 infected in human erythrocytes in fresh RPMI-1640 culture medium; type: toxicity, cell-based; conditions: read-out: Ratio IC50
[6] = system: Jurkat; assay: Cytotoxicity against human Jurkat cells after 96 hrs by SYBR green assay in presence of pantothenic acid; type: cell-based
In short: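 Human leukemic T-cell line grown 96 h in medium with 1 μM pantothenic acid. IC50 from concentration-response profiles. Means ± SEM of three independent experiments performed in triplicate.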

With `COc1cccc(CNC(=O)CNC(=O)[C@H](O)C(C)(C)CO)c1` as the molecule, how does the IC50 [1] read?
Its IC50 is over 200 µM.

And the IC50 [2]?
The IC50 was over 200 µM.

What about the metabolised at 10 min, 200 µM [3] of the same molecule?
Its metabolised at 10 min, 200 µM is 5%.

What does the source list for `CC(C)(CO)[C@@H](O)C(=O)NCC(=O)NCc1ccc2c(c1)OCO2`?
IC50 [1]: 53 µM; IC50 [4]: > 200 µM; metabolised at 10 min, 200 µM [3]: 5%

With `CCCCCCNC(=O)CCNC(=O)[C@H](O)C(C)(C)CO` as the molecule, how does the IC50 [1] read?
The IC50 was 134 µM.

And the IC50 [2]?
The IC50 was 0.55 µM.

For `CCCCCCCNC(=O)CCCNC(=O)[C@H](O)C(C)(C)CO`, which IC50 [1] is on record?
The IC50 was 11 µM.

What about the metabolised at 10 min, 200 µM [3] of the same molecule?
Its metabolised at 10 min, 200 µM is 5%.

For `CCSCCNC(=O)CCCNC(=O)[C@H](O)C(C)(C)CO`, which selectivity ratio [5] is on record?
Its selectivity ratio is over 100.

What about the IC50 [1] of the same molecule?
The IC50 was 2 µM.

And the IC50 [6]?
Its IC50 is over 200 µM.

What about the IC50 [2] of the same molecule?
The IC50 was 1.9 µM.

And the IC50 [4]?
Its IC50 is 169 µM.

And the metabolised at 10 min, 200 µM [3]?
The metabolised at 10 min, 200 µM was 5%.

Which IC50 [1] does the source give for `CC(C)(CO)[C@@H](O)C(=O)NCCC(=O)NCC1CC1` here?
The IC50 was 149 µM.

With `CC(C)(CO)[C@@H](O)C(=O)NCCCC(=O)NCc1ccc(C(F)(F)F)cc1` as the molecule, how does the metabolised at 10 min, 200 µM [3] read?
Its metabolised at 10 min, 200 µM is 5%.

Which IC50 [1] does the source give for `CCCCCCCNC(=O)CCNC(=O)[C@H](O)C(C)(C)CO` here?
The IC50 was over 200 µM.

For `CC(C)(CO)[C@@H](O)C(=O)NCCC(=O)NCc1ccc2c(c1)OCO2`, which IC50 [1] is on record?
Its IC50 is 144 µM.

What does the source list for `CCCCCNC(=O)CCNC(=O)[C@H](O)C(C)(C)CO`?
IC50 [1]: 182 µM; IC50 [2]: 7.5 µM

For `CC(C)(CO)[C@@H](O)C(=O)NCCCC(=O)NCCc1ccccc1`, which selectivity ratio [5] is on record?
The selectivity ratio was 47.

And the IC50 [1]?
The IC50 was 2.1 µM.

And the IC50 [6]?
Its IC50 is 99 µM.

And the IC50 [4]?
The IC50 was 139 µM.

And the metabolised at 10 min, 200 µM [3]?
The metabolised at 10 min, 200 µM was 5%.

For `CC(C)(CO)[C@@H](O)C(=O)NCCC(=O)NCc1ccc(OC(F)(F)F)cc1`, which IC50 [1] is on record?
The IC50 was over 200 µM.

What about the IC50 [2] of the same molecule?
Its IC50 is 136 µM.

For `CC(C)CCNC(=O)CCCNC(=O)[C@H](O)C(C)(C)CO`, which IC50 [1] is on record?
Its IC50 is 8.9 µM.

What about the metabolised at 10 min, 200 µM [3] of the same molecule?
Its metabolised at 10 min, 200 µM is 5%.

For `CSCCCNC(=O)CNC(=O)[C@H](O)C(C)(C)CO`, which IC50 [1] is on record?
The IC50 was 38 µM.

And the metabolised at 10 min, 200 µM [3]?
The metabolised at 10 min, 200 µM was 5%.

For `CC(C)(CO)[C@@H](O)C(=O)NCCC(=O)NCc1cccc(C(F)(F)F)c1`, which IC50 [1] is on record?
Its IC50 is over 200 µM.

What about the IC50 [2] of the same molecule?
Its IC50 is 156 µM.

Which IC50 [1] does the source give for `CCSCCNC(=O)CNC(=O)[C@H](O)C(C)(C)CO` here?
The IC50 was 10 µM.

What about the IC50 [2] of the same molecule?
The IC50 was 11 µM.

And the IC50 [4]?
Its IC50 is 200 µM.

What about the metabolised at 10 min, 200 µM [3] of the same molecule?
The metabolised at 10 min, 200 µM was 5%.

Which selectivity ratio [5] does the source give for `CC(C)(CO)[C@@H](O)C(=O)NCCCC(=O)NCc1ccc2c(c1)OCO2` here?
Its selectivity ratio is 9.

And the IC50 [1]?
The IC50 was 2.4 µM.

And the IC50 [6]?
Its IC50 is 23 µM.

What about the IC50 [4] of the same molecule?
Its IC50 is 88 µM.

And the metabolised at 10 min, 200 µM [3]?
The metabolised at 10 min, 200 µM was 5%.

Which IC50 [1] does the source give for `CCCNC(=O)CCCNC(=O)[C@H](O)C(C)(C)CO` here?
Its IC50 is 13 µM.

What about the metabolised at 10 min, 200 µM [3] of the same molecule?
The metabolised at 10 min, 200 µM was 5%.

Which IC50 [1] does the source give for `CC(C)CCNC(=O)CCNC(=O)[C@H](O)C(C)(C)CO` here?
Its IC50 is over 200 µM.

For `CC(C)CNC(=O)CCNC(=O)[C@H](O)C(C)(C)CO`, which IC50 [1] is on record?
Its IC50 is 200 µM.

What about the IC50 [2] of the same molecule?
The IC50 was 1.1 µM.

With `CCCCNC(=O)CCCNC(=O)[C@H](O)C(C)(C)CO` as the molecule, how does the IC50 [1] read?
The IC50 was 11 µM.

And the metabolised at 10 min, 200 µM [3]?
Its metabolised at 10 min, 200 µM is 25%.

Which IC50 [1] does the source give for `CC(C)(CO)[C@@H](O)C(=O)NCCC(=O)NCCc1ccccc1` here?
The IC50 was 53 µM.

What about the IC50 [2] of the same molecule?
The IC50 was 0.02 µM.

For `CC(C)(CO)[C@@H](O)C(=O)NCCCC(=O)NCC1CCCCC1`, which selectivity ratio [5] is on record?
The selectivity ratio was 54.

And the IC50 [1]?
Its IC50 is 2.1 µM.

What about the IC50 [6] of the same molecule?
The IC50 was 113 µM.

What about the IC50 [2] of the same molecule?
Its IC50 is 3.3 µM.

And the IC50 [4]?
The IC50 was over 200 µM.

And the metabolised at 10 min, 200 µM [3]?
The metabolised at 10 min, 200 µM was 5%.

Which results are given for `COc1cccc(CNC(=O)CCCNC(=O)[C@H](O)C(C)(C)CO)c1`?
IC50 [1]: 21 µM; IC50 [2]: 22 µM; IC50 [4]: > 200 µM; metabolised at 10 min, 200 µM [3]: 5%

Which results are given for `COc1ccc(CNC(=O)CNC(=O)[C@H](O)C(C)(C)CO)cc1`?
IC50 [1]: 26 µM; IC50 [2]: 71 µM; IC50 [4]: 189 µM; metabolised at 10 min, 200 µM [3]: 5%

Which IC50 [1] does the source give for `CCCCNC(=O)CCNC(=O)[C@H](O)C(C)(C)CO` here?
Its IC50 is over 200 µM.

What does the source list for `CC(C)(CO)[C@@H](O)C(=O)NCCCC(=O)NCc1ccc(OC(F)(F)F)cc1`?
IC50 [1]: 6.3 µM; IC50 [2]: 4.9 µM; IC50 [4]: > 200 µM; metabolised at 10 min, 200 µM [3]: 5%

Which results are given for `CCCCCNC(=O)CNC(=O)[C@H](O)C(C)(C)CO`?
IC50 [1]: 7 µM; IC50 [2]: 14 µM; IC50 [4]: 142 µM; metabolised at 10 min, 200 µM [3]: 5%

With `CCCNC(=O)CNC(=O)[C@H](O)C(C)(C)CO` as the molecule, how does the IC50 [1] read?
The IC50 was 13 µM.

What about the metabolised at 10 min, 200 µM [3] of the same molecule?
The metabolised at 10 min, 200 µM was 5%.

What does the source list for `CC(C)(CO)[C@@H](O)C(=O)NCC(=O)NCc1cccc(C(F)(F)F)c1`?
IC50 [1]: 89 µM; IC50 [2]: 116 µM; IC50 [4]: 177 µM; metabolised at 10 min, 200 µM [3]: 5%
